Assay outcomes (PubChem BioAssay)
This is a sample that favours compounds with a hit; in the whole collection about 1.9% have one here.
ADAM10 inh: inhibits human ADAM10 | O14672 | recombinant ADAM10, EDANS/DABCYL FRET peptide cleavage, 3 h | inhibition, % at 7 µM | hit rate 0.62% among 370,000 | AID 720582;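 active = inhibition above a per-campaign cutoff equal to the mean of compounds falling between control-based bounds plus 3 SD, cut at about 20% in these data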;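 note: 0% = DMSO wells while the 100% control is not disclosed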
FAS-TE inh: inhibitors of human fatty acid synthase thioesterase domain; AID 602261; P49327; recombinant FAS-TE, OMFH fluorogenic substrate, fluorescence endpoint; inhibition, % at 15 µM; hit rate 0.67% among 360,000;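 active = compounds whose normalised, plate-corrected inhibition of enzyme fluorescence in the single-dose primary screen is 50% or more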;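 note: 0% = DMSO with enzyme and 100% = substrate without enzyme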
SENP1 inh: blocks the human SENP1 SUMO protease catalytic domain; hit rate 0.21% among 360,000; recombinant SENP1 catalytic domain, CyPet-SUMO1-YPet FRET cleavage; Q9P0U3; AID 624204; inhibition, % at 10 µM;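 active = inhibition at least 30% at 10 µM, raw YFP signal under a set limit, fluorescence ratio 0.5 to 1.5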;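 note: 0% = enzyme with DMSO and 100% = no enzyme wells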
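System: Recombinant human SENP1 catalytic domain, His6-tagged | Incubation: Enzyme reaction for 50 min at room temperature, dark | Medium: Tris pH 8 with BME, BSA, NP40 and catalase | Also added: 25 nM SUMO1 FRET substrate | Compound: 10 µM single point, 0.5% DMSO | Measured by: FRET fluorescence in CFP and YFP emission channels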
ADAM17 inh: inhibits human ADAM17; P78536; recombinant ADAM17, EDANS/DABCYL FRET peptide cleavage; inhibition, % at 6.95 µM; hit rate 0.83% among 370,000; AID 720648;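 active = inhibition above the mean of compounds lying between control limits plus 3 SD, set per campaign, cut at about 8.5% in these data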;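 note: 0% = DMSO-only wells as the low control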
Target sequence (P78536 215-824 limits assumed): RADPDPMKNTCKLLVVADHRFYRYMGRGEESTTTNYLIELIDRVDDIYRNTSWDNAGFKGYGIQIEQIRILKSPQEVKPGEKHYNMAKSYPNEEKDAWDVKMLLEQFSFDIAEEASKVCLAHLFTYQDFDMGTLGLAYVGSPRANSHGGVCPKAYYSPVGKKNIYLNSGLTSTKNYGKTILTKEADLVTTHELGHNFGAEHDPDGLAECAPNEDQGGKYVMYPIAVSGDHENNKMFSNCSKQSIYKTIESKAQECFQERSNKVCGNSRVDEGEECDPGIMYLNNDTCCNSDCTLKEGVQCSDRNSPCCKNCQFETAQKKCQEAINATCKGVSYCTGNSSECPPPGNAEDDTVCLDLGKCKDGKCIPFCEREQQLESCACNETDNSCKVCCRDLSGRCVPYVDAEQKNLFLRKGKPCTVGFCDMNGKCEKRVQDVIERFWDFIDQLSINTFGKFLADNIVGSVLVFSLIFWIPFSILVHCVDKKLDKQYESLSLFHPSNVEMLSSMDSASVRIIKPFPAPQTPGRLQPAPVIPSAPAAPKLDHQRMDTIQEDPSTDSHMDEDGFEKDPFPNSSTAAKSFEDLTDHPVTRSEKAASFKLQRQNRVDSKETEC
ADAM10 confirm: human ADAM10 inhibition, confirmation. hit rate 1% among 2,100. shares compounds with ADAM10 inh. ADAM10 QFRET peptide cleavage, EDANS fluorescence. AID 743208. inhibition, % at 6.95 µM;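 active = inhibition above about 20% chosen separately for each screening run, limit read from the data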;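 note: 0% = DMSO wells and 100% = marimastat wells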
ADAM17 counter: ADAM17 inhibition, counter-screen for ADAM10 exosite hits; ADAM17 QFRET peptide cleavage, EDANS fluorescence; hit rate 0.5% among 2,100; inhibition, % at 6.95 µM; shares compounds with ADAM10 inh;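 active = mean triplicate inhibition above the solvent-only control wells' mean plus 3 SD, cut at about 12% in these data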;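 note: 0% = DMSO wells and 100% = marimastat wells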
ADAM10 ctr: counter-screen for ADAM17 exosite inhibitors: inhibitors of human ADAM10; hit rate 47% among 2,900; inhibition, % at 6.95 µM; shares compounds with ADAM17 inh; AID 743256; recombinant ADAM10, EDANS/DABCYL FRET peptide cleavage, 3 h;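 active = mean inhibition over the triplicate runs exceeds the activity threshold set in the earlier primary screen, cut at about 20% in these data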;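 note: 0% = DMSO wells and 100% = marimastat wells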
ADAM17 confirm: confirmation of inhibitors of human ADAM17; AID 743257; recombinant ADAM17, EDANS/DABCYL QFRET peptide cleavage; inhibition, % at 6.95 µM; hit rate 65% among 2,900; shares compounds with ADAM17 inh;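 active = mean inhibition across replicates above the hit cutoff set in the primary screen, cut at about 8.5% in these data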;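 note: 0% = DMSO wells and 100% = marimastat wells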
Starred values were filed as active, the others as inactive.

Results for CCn1nc(C)c([N+](=O)[O-])c1C(=O)NNC(=O)c1ccc(Cl)cc1 ?
ADAM10 inh: 2; FAS-TE inh: -6; SENP1 inh: -1; ADAM17 inh: 0

What do the screens show for `CSc1ccc(S(=O)(=O)NCc2ccccc2Cl)cc1`?
ADAM10 inh: 8; FAS-TE inh: 14; SENP1 inh: 2; ADAM17 inh: 0

What do the screens show for `C=CCC[C@@H](Cc1ccc(F)cc1)C(=O)OC[C@H](Cc1c[nH]c2ccccc12)NC(=O)[C@H](CC=C)CC(=O)N(CCO)Cc1ccccc1`?
ADAM10 inh: 21*; FAS-TE inh: 22; SENP1 inh: 3; ADAM17 inh: 12*; ADAM10 confirm: 11; ADAM17 counter: 3; ADAM10 ctr: 55*; ADAM17 confirm: 27*

How did C#CCOCCOCCOCCNc1nc(N2CCN(C(=O)[C@H]([C@@H](C)CC)n3cc(CCCCN)nn3)CC2)nc(N2CCN(C(=O)[C@H](Cc3ccc(O)cc3)n3cc(CCO)nn3)CC2)n1 do in these assays?
ADAM10 inh: 0; ADAM17 inh: -2

How did Cc1ccc(S(=O)(=O)Nc2ccc(C(OC(=O)c3ccccc3[N+](=O)[O-])(C(F)(F)F)C(F)(F)F)cc2)cc1 do in these assays?
ADAM10 inh: 22*; FAS-TE inh: 40; SENP1 inh: 2; ADAM17 inh: 10*; ADAM10 confirm: 4; ADAM17 counter: 2; ADAM10 ctr: 47*; ADAM17 confirm: 27*

What do the screens show for `COc1ccc(-n2c(SCC(=O)Nc3cc(C)c(NC(=O)c4ccccc4)cc3OC)nnc2-c2ccccc2F)cc1`?
ADAM10 inh: 11; ADAM17 inh: 7

How did COC(=O)c1ccc(CN(c2ccc(C(=O)O)c(O)c2)S(=O)(=O)c2ccc(Cl)c([N+](=O)[O-])c2)cc1 do in these assays?
ADAM10 inh: 23*; FAS-TE inh: 32; SENP1 inh: 0; ADAM17 inh: 11*; ADAM10 confirm: 9; ADAM17 counter: 3; ADAM10 ctr: 39*; ADAM17 confirm: 23*

What do the screens show for `CN1C(=O)C2(OCC(COc3ccc(Cl)cc3)O2)c2ccccc21` (configuration not stated)?
ADAM10 inh: 8; FAS-TE inh: 30; SENP1 inh: 6; ADAM17 inh: 3

How did O=c1c(O)c(-c2ccccc2)oc2cc(O)cc(O)c12 do in these assays?
ADAM10 inh: -9; FAS-TE inh: 1; SENP1 inh: 9; ADAM17 inh: 0

What do the screens show for `CC(C)=C[C@H]1C[C@H](C)[C@H]2CC[C@H](C)c3c(O[C@@H]4OC[C@@H](O)[C@H](O)C4O)c(O)c(C)c1c32` (some centres not stated)?
ADAM10 inh: 30*; FAS-TE inh: 17; SENP1 inh: 2; ADAM17 inh: 21*; ADAM10 confirm: 6; ADAM17 counter: 3; ADAM10 ctr: 15; ADAM17 confirm: 9.1*

Results for CCCCCCCCN1C(=O)[C@@H](CC(=O)NCCCN2CCCC2=O)C[C@@]2(C(=O)OC)C1=C[C@H](C(C)(C)C)O[C@@H]2C ?
ADAM10 inh: 10; ADAM17 inh: 3

What do the screens show for `O=S(=O)(NCCOCC(F)(F)C(F)F)c1ccc2oc3ccccc3c2c1`?
ADAM10 inh: 29*; FAS-TE inh: 34; SENP1 inh: 2; ADAM17 inh: 9.5*; ADAM10 confirm: 1; ADAM17 counter: 0; ADAM10 ctr: 32*; ADAM17 confirm: 21*

How did COc1ccc(C(O)c2nc(-c3cccc(C(C)C)c3)cs2)cc1 (configuration not stated) do in these assays?
ADAM10 inh: 21*; FAS-TE inh: 21; SENP1 inh: 1; ADAM17 inh: 11*; ADAM10 confirm: 6; ADAM17 counter: 2; ADAM10 ctr: 18; ADAM17 confirm: 8.7*

Results for COc1ccccc1NC(=O)CNC(c1ccccc1)c1ccccc1 ?
ADAM10 inh: 29*; FAS-TE inh: 19; SENP1 inh: -2; ADAM17 inh: 9.0*; ADAM10 confirm: 1; ADAM17 counter: 1; ADAM10 ctr: 20*; ADAM17 confirm: 11*

Results for O=C(Cn1c(-c2cncs2)nc2ccccc21)N1CCOCC1 ?
ADAM10 inh: -12; ADAM17 inh: 1

How did CN(C)c1ccc(C(CNC(=O)c2ccccc2Br)c2c[nH]c3ccccc23)cc1 (configuration not stated) do in these assays?
ADAM10 inh: 0; FAS-TE inh: -8; SENP1 inh: 1; ADAM17 inh: 0

What do the screens show for `O=C(N/N=C/c1ccccn1)c1cccc([N+](=O)[O-])c1`?
ADAM10 inh: -2; FAS-TE inh: -2; SENP1 inh: -2; ADAM17 inh: -2

Results for CCOCCOC(=O)c1[nH]c2c(c1C)C(=O)CC(c1ccc(N(C)C)cc1)C2 (configuration not stated) ?
ADAM10 inh: -3; FAS-TE inh: 2; SENP1 inh: -2; ADAM17 inh: 2

What do the screens show for `CCOc1ccc(S(=O)(=O)N(C)CC(=O)NCc2ccco2)cc1`?
ADAM10 inh: -4; FAS-TE inh: -6; SENP1 inh: 2; ADAM17 inh: 0

Results for Cc1nc(SC2CC(=O)N(c3cc(Cl)cc(Cl)c3)C2=O)nc2c1CCCC2 (configuration not stated) ?
ADAM10 inh: 34*; FAS-TE inh: 29; SENP1 inh: 0; ADAM17 inh: 10*; ADAM10 confirm: 5; ADAM17 counter: 1; ADAM10 ctr: 11; ADAM17 confirm: 8

How did O=[N+]([O-])c1cc(S(=O)(=O)Nc2ccccc2)ccc1N1CCN(c2ccccc2)CC1 do in these assays?
ADAM10 inh: 24*; FAS-TE inh: 24; SENP1 inh: 0; ADAM17 inh: 11*; ADAM10 confirm: 11; ADAM17 counter: 3; ADAM10 ctr: 38*; ADAM17 confirm: 21*

Results for Cc1ccc(NC(=S)NNC(=O)CSc2nnc(SCc3cccc4ccccc34)s2)cc1 ?
ADAM10 inh: 21*; ADAM17 inh: 9.3*; ADAM10 confirm: 5; ADAM17 counter: 1; ADAM10 ctr: 26*; ADAM17 confirm: 11*

What do the screens show for `CCOc1ccc(NC(=S)N(Cc2ccc(Cl)cc2)Cc2ccco2)cc1`?
ADAM10 inh: 24*; FAS-TE inh: 33; SENP1 inh: 1; ADAM17 inh: 8; ADAM10 confirm: 10; ADAM17 counter: 3
